This is an account of results in the array DNA melting data of Ke et al. (doi:10.1101/2024.01.08.574731).

A short description of data set [1]: folding enthalpy; higher = less favourable; fluorescence melt of hairpins on a sequencing array, two-state fit. Conditions: sodium 0.088 M. The procedure, abridged:
(§1)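 Bootstrapped two-state fits yielded melting temperature and folding enthalpy for library hairpins. Cy3 fluorescence, with annealed Cy3 and quencher oligos, was imaged on a sequenced MiSeq flow cell in 50 mM Na-HEPES pH 8.0, 25 mM NaCl in 2.5 °C steps up to 60 °C, and normalised to pre-quench Cy3 and to control constructs. Four replicates were combined by inverse variance, and fitted temperatures were raised by 9.35 °C to match UV melts.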

Data set [2] is described as follows: melting temperature; fluorescence melt of hairpins on a sequencing array, two-state fit, raised by 9.35 °C to match UV melts. The settings on record: sodium 0.088 M. The procedure, abridged: as §1

Regarding GTGCCCGAAAGGGTTCAC ((((((....)))..))), the folding enthalpy in data set [1] is -11.8 kcal/mol. Also, the Tm in data set [2] was determined as 41.1 °C.

Regarding GTGCCCGCGAAAGCGCAC (((..(((....)))))), the folding enthalpy in data set [1] was -13.5 kcal/mol. In data set [2], the Tm worked out at 45.5 °C.

Turning to GTGCCGCCGAAAGGCCAC (((..(((....)))))), the folding enthalpy in data set [1] is -9.13 kcal/mol. Further, the Tm in data set [2] was 60 °C.

Take GTGCCGGCGAAAGCCCAC (((..(((....)))))): in data set [1], the folding enthalpy was -6.81 kcal/mol. Besides, the Tm in data set [2] worked out at 59.9 °C.

As for GTGCCGGGAAACCGGCGC (.(((((....))))).), the folding enthalpy in data set [1] was -18.2 kcal/mol. For the same sequence, in data set [2], the Tm was 67.3 °C.

For the sequence GTGCCGTCGAAAGACCAC (((..(((....)))))), the folding enthalpy in data set [1] was -6.11 kcal/mol. Moreover, the Tm in data set [2] was 49.7 °C.

On to GTGCCTCGAAAGAGCAC (((.(((....)))))), for which the folding enthalpy in data set [1] was -28.5 kcal/mol. The Tm in data set [2] stood at 53.5 °C.

In the case of GTGCGAACGAAAGTTCAC (((..(((....)))))), in data set [1], the folding enthalpy was -12.1 kcal/mol. For the same sequence, in data set [2], the Tm amounted to 53.3 °C.

As for GTGCGACCGAAAGGTCAC (((..(((....)))))), the folding enthalpy in data set [1] is -13.1 kcal/mol. Also, the Tm in data set [2] worked out at 60 °C.

On to GTGCGAGCGAAAGCTCAC (((..(((....)))))), for which the folding enthalpy in data set [1] was -12.2 kcal/mol. In data set [2], the Tm turned out to be 59.4 °C.

As for GTGCGATCGAAAGATCAC (((..(((....)))))), in data set [1], the folding enthalpy was -18.2 kcal/mol. In addition, the Tm in data set [2] was 44.4 °C.

For the sequence GTGCGCCCGAAAGGGCAC (((..(((....)))))), the folding enthalpy in data set [1] was -10.4 kcal/mol. Besides, in data set [2], the Tm worked out at 64.3 °C.

As for GTGCGCCGAAAGGCTCAC (((.(((....))).))), the folding enthalpy in data set [1] was -29.1 kcal/mol. Moreover, in data set [2], the Tm is 56.9 °C.

For the sequence GTGCGCGAAAGCGACCAC ((((((....)))..))), in data set [1], the folding enthalpy was -10.4 kcal/mol. The Tm in data set [2] is 43.8 °C.

For GTGCGCGAAAGCGAGCAC ((((((....)))..))), the folding enthalpy in data set [1] is -25.5 kcal/mol. Further, in data set [2], the Tm came to 57.7 °C.

In the case of GTGCGCGAAAGCGTTCAC ((((((....)))..))), the folding enthalpy in data set [1] was -11.3 kcal/mol. In addition, in data set [2], the Tm is 39.9 °C.

Regarding GTGCGCGGAAACACGCAC (((((.(....).))))), in data set [1], the folding enthalpy was -46.6 kcal/mol. Also, in data set [2], the Tm is 59.7 °C.

Take GTGCGGCGAAAGCCACAC (((.(((....))).))): in data set [1], the folding enthalpy is -29.2 kcal/mol. For the same sequence, the Tm in data set [2] was determined as 62.1 °C.

Turning to GTGCGGGGAAACTCGCAC (((((.(....).))))), the folding enthalpy in data set [1] was -40.1 kcal/mol. In data set [2], the Tm came to 61.2 °C.

In the case of GTGCGTGGAAACACACAC (((.(((....))).))), the folding enthalpy in data set [1] is -37.9 kcal/mol. In addition, the Tm in data set [2] worked out at 48.6 °C.

Consider GTGCGTGGAAACACGCGC (.(((((....))))).), for which the folding enthalpy in data set [1] is -18 kcal/mol. Also, the Tm in data set [2] amounted to 65.9 °C.

As for GTGCGTGGAAACACGTAC ((.((((....)))).)), the folding enthalpy in data set [1] was -32.8 kcal/mol. Moreover, in data set [2], the Tm came out at 56.1 °C.

Regarding GTGCGTGGAAACATGCGC (.((.((....)).)).), the folding enthalpy in data set [1] is -29.6 kcal/mol. Further, the Tm in data set [2] is 49.5 °C.

In the case of GTGCGTGGAAACGCGTAC ((.((.(....).)).)), the folding enthalpy in data set [1] is -10.9 kcal/mol. For the same sequence, the Tm in data set [2] was found to be 42.7 °C.

With GTGCTAGAAATAGCAC ((((((....)))))), the folding enthalpy in data set [1] is -40.3 kcal/mol. Besides, in data set [2], the Tm is 56.5 °C.

For GTGCTAGGAAACTAACAC (((.(((....))).))), the folding enthalpy in data set [1] was -27.7 kcal/mol. Moreover, in data set [2], the Tm was 34.4 °C.

Take GTGCTAGGAAACTAGCGC (.(((((....))))).): the folding enthalpy in data set [1] was -39.6 kcal/mol. Moreover, the Tm in data set [2] came out at 53.5 °C.

Consider GTGCTAGGAAACTGGCAC ((((.((....)).)))), for which the folding enthalpy in data set [1] is -45.4 kcal/mol. In addition, the Tm in data set [2] was found to be 53.5 °C.

With GTGCTCCCGAAAGGGCAC (((..(((....)))))), in data set [1], the folding enthalpy is -19.9 kcal/mol. In data set [2], the Tm worked out at 49.8 °C.

GTGCTCCGAAAGGACAC (((.(((....)))))): in data set [1], the folding enthalpy was -27.4 kcal/mol. Further, in data set [2], the Tm is 51.9 °C.
